The structures appear in SMILES notation. Active and inactive are the calls of the source. No cut-off for these calls is given here.

The target of series [1] is T1, Retinoic acid receptor RXR-alpha/oxysterols receptor LXR-alpha (Homo sapiens, UniProt P19793+Q13133).
T1 sequence (P19793 whole entry): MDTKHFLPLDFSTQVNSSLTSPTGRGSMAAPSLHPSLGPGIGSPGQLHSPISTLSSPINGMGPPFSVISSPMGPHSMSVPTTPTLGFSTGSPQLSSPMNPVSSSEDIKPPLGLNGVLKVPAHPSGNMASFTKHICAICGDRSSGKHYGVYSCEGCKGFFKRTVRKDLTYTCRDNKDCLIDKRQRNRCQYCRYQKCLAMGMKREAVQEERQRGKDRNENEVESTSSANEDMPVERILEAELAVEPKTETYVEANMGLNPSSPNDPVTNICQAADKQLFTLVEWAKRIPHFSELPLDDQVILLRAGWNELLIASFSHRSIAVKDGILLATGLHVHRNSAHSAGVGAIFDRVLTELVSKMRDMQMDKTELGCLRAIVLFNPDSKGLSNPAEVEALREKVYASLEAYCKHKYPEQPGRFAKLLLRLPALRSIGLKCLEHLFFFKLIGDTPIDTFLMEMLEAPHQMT
T1 sequence (Q13133 whole entry): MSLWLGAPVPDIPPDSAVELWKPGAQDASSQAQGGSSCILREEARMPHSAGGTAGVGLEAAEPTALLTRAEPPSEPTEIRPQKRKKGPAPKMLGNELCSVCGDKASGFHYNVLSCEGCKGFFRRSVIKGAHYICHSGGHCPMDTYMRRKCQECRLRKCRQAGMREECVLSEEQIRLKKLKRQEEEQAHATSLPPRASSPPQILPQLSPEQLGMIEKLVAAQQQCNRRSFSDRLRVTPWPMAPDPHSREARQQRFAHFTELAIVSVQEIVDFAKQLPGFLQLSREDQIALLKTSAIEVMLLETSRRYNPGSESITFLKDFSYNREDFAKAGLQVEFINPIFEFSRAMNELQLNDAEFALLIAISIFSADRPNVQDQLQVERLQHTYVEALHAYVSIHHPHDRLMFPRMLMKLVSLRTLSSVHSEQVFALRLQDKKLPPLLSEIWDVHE
The series can be described thus: Agonist activity at human RXRalpha/LXRalpha expressed in human HCT116 cells assessed as reduction in SREBP-mediated transcription activity at 100 nM incubated for 24 hrs by luciferase reporter gene assay in presence of 100 nM LXR agonist TO901317 relative to bexarotene. Type of series: cell-based. Details: scale not given: the % may be the effect or the level left. The settings on record: 0.1 µM. The essentials: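 HCT116 cells co-transfected for 24 h with 100 ng pBP1c(6500)-Luc (about 6500 bp murine SREBP-1c promoter), 10 ng human LXRα and 20 ng renilla. Treated 24 h with compound at 100 nM, alone or with 100 nM TO901317. Luciferase output. Three independent assays in triplicate; bexarotene = 100%.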
(In a reporter assay the amount or activity of a reporter protein is the signal.)

Series [2] has as its system HuT78. The series is described as follows: Inhibition of HDAC1 gene expression in human HUT78 cells at 100 nM incubated for 48 hrs by quantitative real-time PCR method. In kind it is functional. The essentials: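 Hut78 cells resuspended in RPMI with 1% FBS, plated 750,000/well and dosed at 100 nM for 48 h. Total RNA extracted, 0.5 µg DNase-treated RNA reverse-transcribed, then qPCR for HDAC1. Quantified by ΔΔCt, normalized to GAPDH and relative to vehicle-treated cells (2^-ΔΔCt).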

The nature of series [3]: Lipid risk index, ratio of agonist activity at human RXRalpha/LXRalpha expressed in human HCT116 cells assessed as reduction in SREBP-mediated transcription activity to agonist activity at human RXRalpha expressed in human HCT116 cells assessed as increase in RXRE-mediated transcription. The essentials:
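Lipid risk index: SREBP-promoter luciferase activity (HCT116, LXRα-transfected, 100 nM compound with or without 100 nM TO901317, 24 h) divided by RXRE activity at 100 nM. The SREBP:RXRE ratio for bexarotene is set to 1.0.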

Series [4] addresses T2, Retinoic acid receptor RXR-alpha (Homo sapiens) (UniProt P19793).
T2 sequence (whole entry): T1 sequence (P19793 whole entry)
The series can be described thus: Agonist activity at human RXRalpha expressed in human HCT116 cells assessed as increase in RXRE-mediated transcription at 100 nM incubated for 24 hrs by RXRE luciferase reporter gene assay relative to bexarotene. Type of series: cell-based. The essentials: (§1)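 HCT-116 cells (80,000/well) co-transfected for 24 h with 250 ng RXRE-luciferase reporter (DR1 element from the rat cellular retinol binding protein II gene), 25 ng pSG5-human RXRα and 20 ng renilla. Dosed 24 h at 25, 100 or 1000 nM final; ethanol or DMSO vehicle 0.1%. Dual-luciferase read-out. Three independent assays in triplicate; bexarotene = 100%.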

In series [5] the target is T3, Retinoid X receptor (Homo sapiens) (UniProt P28702+P48443+P19793). The series is described as follows: Agonist activity at human RXR binding domain and activation domain expressed in human HCT116 cells assessed as rexinoid activity at 25 nM incubated for 24 hrs by luciferase reporter gene based mammalian two-hybrid assay relative to bexarotene. Type of series: cell-based. The essentials:
(§2)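 HCT-116 cells plated overnight (80,000/well, DMEM with 10% FBS), co-transfected for 24 h with human RXR binding-domain (bait) and activation-domain (prey) vectors, pFR-Luc Gal4 reporter and renilla control. Treated 24 h at 25, 100 or 1000 nM final; vehicle ethanol or DMSO 0.1%. Dual-luciferase read-out. Three independent assays in triplicate; bexarotene set to 100%.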

Series [6] deals with T2, Retinoic acid receptor RXR-alpha (Homo sapiens). The series is described as follows: Agonist activity at human RXRalpha expressed in human HCT116 cells assessed as increase in RXRE-mediated transcription at 25 nM incubated for 24 hrs by RXRE luciferase reporter gene assay relative to bexarotene. Type of series: cell-based. The essentials: as §1
Series [7] concerns the target T3, Retinoid X receptor (Homo sapiens). The series is described as follows: Agonist activity at human RXR binding domain and activation domain expressed in human HCT116 cells assessed as rexinoid activity at 1000 nM incubated for 24 hrs by luciferase reporter gene based mammalian two-hybrid assay relative to bexarotene. Type of series: cell-based. In short, it runs like this: as §2

Series [8] shares this target. The series is described as follows: Agonist activity at human RXR binding domain and activation domain expressed in human HCT116 cells assessed as rexinoid activity at 100 nM incubated for 24 hrs by luciferase reporter gene based mammalian two-hybrid assay relative to bexarotene. Type of series: cell-based. The essentials:
as §2

The target of series [9] is T2, Retinoic acid receptor RXR-alpha (Homo sapiens). The series can be described thus: Agonist activity at human RXRalpha expressed in human HCT116 cells assessed as increase in RXRE-mediated transcription incubated for 24 hrs by RXRE luciferase reporter gene assay. In kind it is cell-based.

T3 sequence (P28702 whole entry, looked up, one chain of several, the tested form may be a part): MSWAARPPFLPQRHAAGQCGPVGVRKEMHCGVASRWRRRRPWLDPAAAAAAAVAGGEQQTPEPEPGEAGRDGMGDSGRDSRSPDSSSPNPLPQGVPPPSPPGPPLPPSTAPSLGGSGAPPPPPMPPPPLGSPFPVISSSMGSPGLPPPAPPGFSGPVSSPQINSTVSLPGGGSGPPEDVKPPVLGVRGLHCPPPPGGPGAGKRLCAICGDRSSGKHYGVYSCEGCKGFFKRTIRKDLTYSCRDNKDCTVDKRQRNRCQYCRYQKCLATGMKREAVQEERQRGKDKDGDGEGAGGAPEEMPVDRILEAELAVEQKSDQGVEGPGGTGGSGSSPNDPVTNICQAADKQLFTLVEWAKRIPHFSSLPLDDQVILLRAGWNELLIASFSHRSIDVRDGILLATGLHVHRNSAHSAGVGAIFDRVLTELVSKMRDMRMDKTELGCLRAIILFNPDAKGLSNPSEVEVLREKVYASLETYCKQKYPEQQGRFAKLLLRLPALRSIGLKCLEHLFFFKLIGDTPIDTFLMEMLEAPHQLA
T3 sequence (P48443 whole entry, looked up, one chain of several, the tested form may be a part): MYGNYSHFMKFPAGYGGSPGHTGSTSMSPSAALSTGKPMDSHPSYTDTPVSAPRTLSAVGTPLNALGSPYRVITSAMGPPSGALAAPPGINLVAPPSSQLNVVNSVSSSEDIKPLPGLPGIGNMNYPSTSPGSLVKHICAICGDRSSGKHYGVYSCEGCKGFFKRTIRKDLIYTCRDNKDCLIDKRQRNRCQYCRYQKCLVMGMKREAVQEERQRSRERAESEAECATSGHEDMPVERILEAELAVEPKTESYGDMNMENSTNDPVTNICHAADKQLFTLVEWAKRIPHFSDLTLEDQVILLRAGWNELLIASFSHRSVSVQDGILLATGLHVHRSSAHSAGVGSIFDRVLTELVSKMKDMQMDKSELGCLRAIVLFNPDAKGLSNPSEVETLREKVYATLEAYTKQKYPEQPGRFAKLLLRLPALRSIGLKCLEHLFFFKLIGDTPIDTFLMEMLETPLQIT

As usually defined, the inhibition is the change of the read-out against control, counted positive when it falls. Regarding `CCN(c1ncc(C(=O)O)cn1)c1cc2c(cc1C)C(C)(C)CCC2(C)C`, the Activity in [1] lay within 13 to 17%; in [4] it was 68 to 89%; in series [6], 27 to 66%; in series [7], 35 to 58%; in series [8], 135 to 146%. The compound further returned an inhibition at 0.1 µM in [2] (HuT78, 48 h) of 28%. The Ratio in series [3] is 0.49 - 0.51. The fold change (FC) in [5] was 2.
As to `CCN(c1ccc2c(c1)C(C)(C)CCC2(C)C)c1ccc(C(=O)O)cn1`, the Activity in series [1] fell in the range of 13 to 17%; in series [4], 68 to 89%; in series [6] it was 27 to 66%; in series [7], 35 to 58%; in series [8], 135 to 146%. Besides, in series [2], the inhibition entry is “inactive”. In series [3], the Ratio is 0.49 - 0.51. Further, the fold change (FC) in series [5] amounted to 2.
For the compound `CCN(c1ccc(C(=O)O)c(F)c1)c1ccc2c(c1)C(C)(C)CCC2(C)C`, the results for the Activity result in series [1], in series [4] and in [6] were “Active”, 16 to 32% and 27 to 66%, respectively. Moreover, in series [3], the Ratio is reported as 0.48 - 0.65. For the same compound, the outcome in series [8] was Active.
For the compound `CCN(c1ccc(C(=O)O)c(F)c1)c1cc2c(cc1C)C(C)(C)CCC2(C)C`, the Ratio in [3] is recorded as 0.48 - 0.65. Besides, the Activity was 16 to 32% in series [4], 140 to 150% in series [5], 27 to 66% in series [6] and 51 to 56% in series [7]. Also, the result in series [8] was Active.
With `CCN(c1ccc2c(c1)C(C)(C)CCC2(C)C)c1cnc(C(=O)O)cn1`, the Activity is 33% in series [1], 11.3% in [5] and 35 to 58% in [7]. Further, the Ratio in series [3] is recorded as 0.48 - 0.65. Besides, the fold change (FC) in series [8] (in the assay text read “relative to activity at 25 nM” for “relative to bexarotene”) lay in the range of 5 to 16. Further, the outcome in series [9] was inactive.
In the case of `CCN(c1ccc(C(=O)O)cc1)c1cc2c(cc1C)C(C)(C)CCC2(C)C`, the Ratio in series [3] is recorded as 0.48 - 0.65. The Activity in [4] is 16 to 32%; in [5], 140 to 150%; in [6] it was 27 to 66%; in [7] it was 51 to 56%. Also, the result in series [8] was Active.

Values taken from ChEMBL document CHEMBL4428090, “Modeling, Synthesis, and Biological Evaluation of Potential Retinoid X Receptor (RXR)-Selective Agonists: Analogues of 4-[1-(3,5,5,8,8-Pentamethyl-5,6,7,8-tetrahydro-2-naphthyl)ethynyl]benzoic Acid (Bexarotene) and 6-(Ethyl(5,5,8,8-tetrahydronaphthalen-2-yl)amino)nicotinic Acid (NEt-TMN)” (J Med Chem, 2016).
